Measurements taken from BindingDB's records for doi:10.1021/jm2007886 (Universidad Complutense De Madrid, 2011).
pKi: −log10 of the molar value.

Assays:
[1] = biological target: 5-hydroxytryptamine receptor 2A (Rattus norvegicus, UniProt P14842); test: Displacement of [3H]ketanserin from 5HT2A receptor in Sprague-Dawley albinus rat frontal cortex membranes after 15 mins
How it was run: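 Rat frontal cortex membranes (male Sprague–Dawley, 180–200 g). Nonspecific binding was set with 1 μM cinanserin.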

[2] = biological target: T1, 5-hydroxytryptamine receptor 1A (Rattus norvegicus, UniProt P19327); test: Displacement of [3H]-8-OH-DPAT from 5-HT1A receptor in Sprague-Dawley albinus rat cerebral cortex membranes after 15 mins
T1 sequence (P19327 whole entry): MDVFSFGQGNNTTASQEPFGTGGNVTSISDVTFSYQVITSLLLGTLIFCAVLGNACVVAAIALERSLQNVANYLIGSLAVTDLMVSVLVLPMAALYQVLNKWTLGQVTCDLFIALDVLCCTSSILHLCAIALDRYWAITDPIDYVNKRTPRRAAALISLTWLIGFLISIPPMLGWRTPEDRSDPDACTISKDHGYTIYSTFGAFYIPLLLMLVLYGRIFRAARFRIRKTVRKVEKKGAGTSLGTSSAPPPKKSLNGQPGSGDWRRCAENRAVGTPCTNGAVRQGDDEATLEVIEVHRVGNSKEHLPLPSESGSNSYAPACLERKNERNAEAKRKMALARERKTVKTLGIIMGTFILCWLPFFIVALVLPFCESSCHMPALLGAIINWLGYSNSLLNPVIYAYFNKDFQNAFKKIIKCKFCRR

[3] = biological target: D(2) dopamine receptor (Rattus norvegicus, UniProt P61169); test: Displacement of [3H]spiperone from dopamine D2 receptor in Sprague-Dawley albinus rat striatal membranes after 15 mins
Chain of D(2) dopamine receptor (P61169 whole entry): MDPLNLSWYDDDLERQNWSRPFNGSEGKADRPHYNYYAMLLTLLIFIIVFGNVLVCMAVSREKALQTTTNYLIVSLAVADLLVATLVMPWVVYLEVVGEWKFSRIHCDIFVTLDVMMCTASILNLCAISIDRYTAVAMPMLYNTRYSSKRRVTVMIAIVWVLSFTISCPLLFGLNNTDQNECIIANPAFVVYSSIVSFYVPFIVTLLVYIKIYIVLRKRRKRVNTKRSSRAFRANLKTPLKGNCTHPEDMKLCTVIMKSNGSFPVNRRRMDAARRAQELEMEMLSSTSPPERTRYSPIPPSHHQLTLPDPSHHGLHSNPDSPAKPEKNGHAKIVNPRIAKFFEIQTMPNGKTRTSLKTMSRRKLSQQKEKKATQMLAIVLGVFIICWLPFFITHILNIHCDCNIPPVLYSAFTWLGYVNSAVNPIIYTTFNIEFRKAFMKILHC

[4] = biological target: 5-hydroxytryptamine receptor 7 (Rattus norvegicus, UniProt P32305); test: Displacement of [3H]-5-CT from 5HT7 receptor in Sprague-Dawley albinus rat hyphalamic membranes after 120 mins
Chain of 5-hydroxytryptamine receptor 7 (P32305 whole entry): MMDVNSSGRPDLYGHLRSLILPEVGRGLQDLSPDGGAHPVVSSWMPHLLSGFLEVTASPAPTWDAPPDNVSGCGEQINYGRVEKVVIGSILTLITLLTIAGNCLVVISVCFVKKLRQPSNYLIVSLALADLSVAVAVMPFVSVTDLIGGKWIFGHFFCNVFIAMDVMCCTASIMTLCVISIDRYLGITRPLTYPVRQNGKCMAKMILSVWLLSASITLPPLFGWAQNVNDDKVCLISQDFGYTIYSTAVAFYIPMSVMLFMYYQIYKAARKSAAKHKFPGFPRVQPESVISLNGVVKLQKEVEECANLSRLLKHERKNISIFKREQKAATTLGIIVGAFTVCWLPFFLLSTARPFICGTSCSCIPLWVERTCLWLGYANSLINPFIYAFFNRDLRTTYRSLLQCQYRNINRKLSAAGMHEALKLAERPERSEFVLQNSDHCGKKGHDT

[5] = biological target: T2, 5-hydroxytryptamine receptor 3A (Rattus norvegicus, UniProt P35563); test: Displacement of [3H]-LY278584 from 5HT3 receptor in Sprague-Dawley albinus rat cerebral cortex membranes after 30 mins
T2 sequence (P35563 whole entry): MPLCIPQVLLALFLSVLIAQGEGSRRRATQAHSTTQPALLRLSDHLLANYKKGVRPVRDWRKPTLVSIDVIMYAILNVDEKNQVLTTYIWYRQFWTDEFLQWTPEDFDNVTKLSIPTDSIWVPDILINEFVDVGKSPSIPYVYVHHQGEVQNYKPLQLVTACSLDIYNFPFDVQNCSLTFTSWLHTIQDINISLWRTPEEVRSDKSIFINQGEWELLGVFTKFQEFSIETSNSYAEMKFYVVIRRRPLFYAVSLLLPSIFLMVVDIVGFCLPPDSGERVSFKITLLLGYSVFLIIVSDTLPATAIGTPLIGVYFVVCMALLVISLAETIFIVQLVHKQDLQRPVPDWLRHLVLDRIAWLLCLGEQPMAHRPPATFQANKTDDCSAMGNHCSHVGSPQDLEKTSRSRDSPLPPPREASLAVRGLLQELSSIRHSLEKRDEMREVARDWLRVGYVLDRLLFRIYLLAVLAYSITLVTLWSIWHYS

[6] = biological target: 5-hydroxytryptamine receptor 4 (Rattus norvegicus, UniProt Q62758); test: Displacement of [3H]GR113808 from 5HT4 receptor in Sprague-Dawley albinus rat striatal membranes after 30 mins by scintillation counting
Chain of 5-hydroxytryptamine receptor 4 (Q62758 whole entry): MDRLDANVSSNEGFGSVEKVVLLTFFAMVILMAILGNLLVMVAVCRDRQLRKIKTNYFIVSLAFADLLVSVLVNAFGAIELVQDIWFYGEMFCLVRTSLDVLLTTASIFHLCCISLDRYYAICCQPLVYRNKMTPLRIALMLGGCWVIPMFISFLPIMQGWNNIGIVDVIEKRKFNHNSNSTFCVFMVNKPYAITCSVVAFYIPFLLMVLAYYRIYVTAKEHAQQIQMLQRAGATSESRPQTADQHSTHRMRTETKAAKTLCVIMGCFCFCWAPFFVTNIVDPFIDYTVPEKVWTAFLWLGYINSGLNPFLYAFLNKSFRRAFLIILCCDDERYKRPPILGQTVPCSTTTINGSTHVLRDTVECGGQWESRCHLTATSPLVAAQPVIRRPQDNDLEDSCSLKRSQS

Chain of 5-hydroxytryptamine receptor 2A (P14842 whole entry): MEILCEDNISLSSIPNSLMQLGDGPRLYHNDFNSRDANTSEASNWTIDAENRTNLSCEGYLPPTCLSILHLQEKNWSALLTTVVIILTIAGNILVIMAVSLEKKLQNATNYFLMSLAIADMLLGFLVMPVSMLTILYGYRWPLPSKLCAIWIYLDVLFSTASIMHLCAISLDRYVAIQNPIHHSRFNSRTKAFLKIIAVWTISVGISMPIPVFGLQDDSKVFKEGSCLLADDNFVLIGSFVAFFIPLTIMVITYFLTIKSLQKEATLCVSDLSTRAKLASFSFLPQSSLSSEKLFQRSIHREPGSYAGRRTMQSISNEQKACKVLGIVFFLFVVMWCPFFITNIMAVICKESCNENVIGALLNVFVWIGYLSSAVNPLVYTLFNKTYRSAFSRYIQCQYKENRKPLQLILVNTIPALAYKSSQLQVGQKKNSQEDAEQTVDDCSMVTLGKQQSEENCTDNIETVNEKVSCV

pKi [1]	pKi [2]	pKi [5]	Compound	also measured
< 6.00	–	–	O=c1n(CCCCNCC2CCc3ccccc3O2)c(O)c2n1CSC2 (stereo not given)	–
< 6.00	–	–	O=c1scc(O)n1CCCCNCC1CCc2ccccc2O1 (stereo not given)	–
< 6.00	–	–	O=c1scc(O)n1CCCCCNCC1CCc2ccccc2O1 (stereo not given)	–
< 6.00	–	–	O=c1scc(O)n1CCCCCCNCC1CCc2ccccc2O1 (stereo not given)	–
< 6.00	–	< 6.00	O=c1n(CCCCNCC2CCc3ccccc3O2)c(O)c2n1CCCC2 (stereo not given)	–
< 6.00	–	< 6.00	O=c1n(CCCCCNCC2CCc3ccccc3O2)c(O)c2n1CCC2 (stereo not given)	–
< 6.00	–	< 6.00	O=c1n(CCCCCCNCC2CCc3ccccc3O2)c(O)c2n1CCC2 (stereo not given)	–
< 6.00	–	–	O=c1scc(O)n1CCCCCCCCNCC1CCc2ccccc2O1 (stereo not given)	–

The next lines start with the molecule.

Compound	pKi [1]	pKi [2]	pKi [5]	also measured
O=c1n(CCCCNCc2ccccn2)c(O)c2n1CCC2	–	< 6.00	–	–
O=c1n(CCCCNCc2ccccc2)c(O)c2n1CCC2	–	< 6.00	–	–
O=c1n(CCCCNCCc2cccc3ccccc23)c(O)c2n1CCC2	< 6.00	7.55	< 6.00	pKi [3]: < 6.00; pKi [4]: < 6.00; pKi [6]: < 6.00
O=c1n(Cc2cccc(CNCC3CCc4ccccc4O3)c2)c(O)c2n1CCC2 (stereo not given)	< 6.00	–	< 6.00	–
O=c1n(CCCCNCc2ccco2)c(O)c2n1CCC2	–	< 6.00	–	–
O=c1n(CCCCNCCc2cccs2)c(O)c2n1CCC2	–	< 6.00	–	–
O=c1n(CCCCNCCc2ccccn2)c(O)c2n1CCC2	–	< 6.00	–	–
O=c1n(CCCCNCCc2ccc3ccccc3c2)c(O)c2n1CCC2	–	–	< 6.00	pKi [3]: < 6.00
O=c1n(CCCNCC2CCc3ccccc3O2)c(O)c2n1CCC2 (stereo not given)	< 6.00	–	< 6.00	–
O=c1n(CCCCNCCc2ccco2)c(O)c2n1CCC2	–	< 6.00	–	–
O=c1n(CC#CCNCC2CCc3ccccc3O2)c(O)c2n1CCC2 (stereo not given)	–	< 6.00	–	–
O=c1n(CCCCNCc2cccc3ccccc23)c(O)c2n1CCC2	–	< 6.00	–	–
O=c1n(CCCCNCc2ccc3ccccc3c2)c(O)c2n1CCC2	< 6.00	–	–	–
O=c1n(CCCCNCc2ccc3ccccc3n2)c(O)c2n1CCC2	< 6.00	–	< 6.00	–
O=c1n(CCCCNCc2cccs2)c(O)c2n1CCC2	–	< 6.00	–	–
O=c1n(C/C=C/CNCC2CCc3ccccc3O2)c(O)c2n1CCC2 (stereo not given)	< 6.00	–	–	–
O=c1n(CCCCNCCc2ccccc2)c(O)c2n1CCC2	–	< 6.00	–	–
O=c1n(Cc2ccc(CNCC3CCc4ccccc4O3)cc2)c(O)c2n1CCC2 (stereo not given)	< 6.00	7.55	< 6.00	–
